Assay results from different studies.
Compare with care: the assays were run in different laboratories. Values after ≈ are worked out from the molar mass of the structure shown.
Organism: Acinetobacter baumannii
Effect on: microbial growth

| SMILES | test | test system | conditions | MIC [mg/L] |
| --- | --- | --- | --- | --- |
| C[n+]1ccc(/C=C2\Sc3ccccc3N2CCCN2CCCCC2)c2ccccc21.[I-] | broth dilution | ATCC19606 | drug-resistant strain | 64 |
| CC(=O)C1=C(O)C(CC(C)C)NC1=O (centres unmarked) |  | ATCC19606 |  | > 200 |
| Cc1c(NN=C(C#N)C2=NC(=O)CS2)c(=O)n(-c2ccccc2)n1C | broth dilution |  |  | 0.43 (≈ 1.21 µM) |
| COC(=O)c1cc(-c2cccc(NC(=O)Nc3ccccc3OC)c2)on1 | broth dilution | BAA1605 |  | > 64 |
| Fc1c(F)c(F)c(-c2c(F)c(F)c(F)c(F)c2F)c(F)c1F |  | ATCC19606 |  | > 250 |
| Cc1cc(/C=C2\Sc3ccccc3N2CCCN2CCC(C)CC2)c2ccccc2[n+]1C.[I-] | broth dilution | ATCC19606 | drug-resistant strain | 16 |
| COc1ccc2cc1Oc1cc(ccc1OC)CCC(N[C@@H]1CCCc3ccccc31)CCCC2 (some centres unmarked) | broth dilution | ATCC19606 |  | > 100 |
| CCOC(=O)c1cc(-c2cccc(NC(=O)Nc3ccc(Cl)c(Cl)c3)c2)on1 | broth dilution | BAA1605 |  | > 64 |
| Fc1c(F)c(F)c(F)c(F)c1F |  | ATCC19606 |  | > 250 |
| C[n+]1c(/C=C/c2c[nH]c3ccccc23)cc(/C=C2\Sc3ccccc3N2CCCN2CCCC2)c2ccccc21.[I-] | broth dilution | ATCC19606 | drug-resistant strain | 32 |
| COC(=O)c1cc(-c2cccc(NC(=O)Nc3cccc(Br)c3)c2)on1 | broth dilution | BAA1605 |  | > 64 |
| CN[C@@H]1[C@H](O)[C@H](NC)[C@H]2O[C@@]3(O)C(=O)C[C@@H](C)O[C@H]3O[C@@H]2[C@H]1O | broth dilution | ATCC19606 |  | > 200 |
| CN[C@H](CC(C)C)C(=O)N[C@H]1C(=O)N[C@@H](CC(N)=O)C(=O)N[C@H]2C(=O)N[C@H]3C(=O)N[C@H](C(=O)N[C@H](C(=O)O)c4cc(O)cc(O)c4-c4cc3ccc4O)[C@H](O)c3ccc(c(Cl)c3)Oc3cc2cc(c3O[C@@H]2O[C@H](CO)[C@@H](O)[C@H](O)[C@H]2O[C@H]2C[C@](C)(N)[C@H](O)[C@H](C)O2)Oc2ccc(cc2Cl)[C@H]1O | broth dilution | ATCC19606 | drug-resistant strain | 64 (≈ 44.2 µM) |
| COC(=O)c1cc(-c2cccc(NC(=S)Nc3cccc(Cl)c3)c2)on1 | broth dilution | BAA1605 |  | > 64 |
